Tested on: MS2 coat protein
Experiment: apparent Kd, MS2 coat protein; higher = weaker binding; RNA-MaP array; FMN 200 µM where present
Summary of the method: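 Designs were transcribed by stalled E. coli RNA polymerase on Illumina sequencing-chip clusters. They were titrated with SNAP-549-labelled MS2 coat protein from 0.7 or 1.5 nM, doubling to 3 µM, without and then with constant ligand. Buffer: 100 mM Tris-HCl pH 7.5, 80 mM KCl, 4 mM MgCl2, BSA, DTT, yeast tRNA, Tween-20. Green signal was normalised to red-channel RNA signal and control-cluster median Fmax. Apparent Kd is the median of filtered per-cluster binding-curve fits.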

[1] = designed as: ON switch for flavin mononucleotide, no ligand
[2] = ligand present: flavin mononucleotide, designed as: ON switch for flavin mononucleotide
[3] = designed as: OFF switch for flavin mononucleotide, no ligand
[4] = ligand present: flavin mononucleotide, designed as: OFF switch for flavin mononucleotide

Sequence | apparent Kd [1] | apparent Kd [2] | apparent Kd [3] | apparent Kd [4]
AAAAAAAAAAUGCAGGAUAUGGGAAAAAAAACAUGAGGAUCACCCAUGUAAAAAAAAAAAAAAAACUAGAAGGGUAAAAAAAAAAA | 80.2 nM | 62.3 nM | – | –
AAAAAACAUGAGGAUCACCCAUGUAAAAAAAAUGGAGGAUAUUGGAAAAAAAAAAAAAAACGAGAAGGCUAAAAAA | 84.4 nM | 71.1 nM | – | –
AAAAAACAUGAGGAUCACCCAUGUAAGGAUAUCGUGCAGAAAAAAAAAAAAAACUGCACGAGAAGGUACAAGGA | – | – | 74.4 nM | 108 nM
AAAAAACAUGAGGAUCACCCAUGUAAGGAUAUGCAAAAAAAAAAAAAAAAAAAAAAAAGCAGAAGGUACAAAAA | – | – | 34.2 nM | 62 nM
AAAAAACAUGAGGAUCACCCAUGUGAGGAUAUCAGUAUUCAGUCCUCGGAUUGAGUACUGAGAAGGCACAUAAA | – | – | 51.5 nM | 94.2 nM
AAAAAGGCAGGAUAUACAUGAGGAUCACCCAUGUUAAAAAAAAAAAAAAAAAAAAAGUGUAGAAGGGCCAAAAA | – | – | 55.6 nM | 55 nM
AAAAAGUGAGGAUAUGCUUUUAUUUAUUAUUAUUAUUAUUUGCAGAAGGCACAUGAGGAUCACCCAUGUAAGAA | – | – | 31.7 nM | 24.9 nM
AAAACACAUGAGGAUCACCCAUGUAUCUGGACCAUAGGAUAUCCGCACCCACUAGGGCGUGGAGAAGGGUGAGCCC | 170 nM | 194 nM | – | –
AAAACACAUGAGGAUCACCCAUGUAUCUGGACCAUAGGAUAUCCGCGCCCAAUAAGGUGUGGAGAAGGGUGAGCCC | 158 nM | 181 nM | – | –
AAAACACAUGAGGAUCACCCAUGUGAGGAUAUGUUAAUUUCGGCCAAAGCCGAAAUUAACAGAAGGCACAUAAA | – | – | 49.9 nM | 45.1 nM
AAAACGGUAGGAUAUACAGUCCGUUGUCGAAUGAUGAAAAGACAUGAGGAUCACCCAUGUAGAAGGACCGAAAA | – | – | 54.8 nM | 125 nM
AAAACUGGAGGAUAUACAUGAGGAUCACCCAUGUGUGGAUGAGCUGUGUCGGCGUCACGUAGAAGGCCACAAAA | – | – | 40.5 nM | 47.5 nM
AAAAGACAUGAGGAUCACCCAUGUAAAGACGUAGGAGGAUAUGUAUGGAAACCAUACUGUACAGAAGGCCUUUGUC | 23.8 nM | 18.3 nM | – | –
AAAAGGCAAGGAUAUACAUGAGGAUCACCCAUGUAAUUCCCGUCGGGAUGACCGAUAUGUAGAAGGUGCAUUAA | – | – | 20.1 nM | 43.4 nM
AAAAGUAGAGGAUAUACAUGAGGAUCACCCAUGUAGAAAGGAAGUGUAUAUAUGGCGUGUAGAAGGCUGCAUGA | – | – | 38.3 nM | 39.2 nM
AAAAGUUGAGGAUAUGGCUAUUUGGACAUGAGGAUCACCCAUGUGUCUAUGGCCCGGGUGCCAGAAGGUGAUUACU | – | – | 92.2 nM | 94.3 nM
AAAAGUUGGUAAGGAUAUCCCACAUUAUUCUGACCCGUGCAAGCUACAUGAGGAUCACCCAUGUGGGAGAAGGUGCGUUAAAGA | – | – | 54.7 nM | 64.6 nM
AAAAUACAUGAGGAUCACCCAUGUCAGGAUAUUCCUGCAGCCUUGAAUAUGGGCUGGUGAAGAAGGGACGGUGA | – | – | 40.1 nM | 105 nM
AAAAUGGUCUAGGAUAUGACAAAUCUGAGCACGUCAGAAGGAGACACAUGAGGAUCACCCAUGUGGGUGCGAAA | – | – | 36.1 nM | 189 nM

Sequence | apparent Kd [1] | apparent Kd [2] | apparent Kd [3] | apparent Kd [4]
AAAAUGUGAGGAUAUCAGGUGUGCUAGCGAACUGGUACAUCUGAGAAGGCACAUGAGGAUCACCCAUGUUCCUU | – | – | 15.8 nM | 57 nM
AAACAUGUCCGAGGAUAUCUGAGAUCAUUUUCAAGAGAAGGCGGACAUGAGGAUCACCCAUGUCUCUCCUCAUCAACGCCAAAU | – | – | 26.9 nM | 51.7 nM
AAACAUGUCCGAGGAUAUCUGGAAACAUUUCCAAGAGAAGGCGGACAUGAGGAUCACCCAUGUCUCUCCUCAUCACAUCCAAGU | – | – | 9.27 nM | 79.3 nM
AAACAUGUCCGAGGAUAUCUGGAAACAUUUCCGAGAGAAGGCGGACAUGAGGAUCACCCAUGUCUCUCCUCAUCAAAUCCAAGU | – | – | 8.44 nM | 80.7 nM
AAACAUGUCCGAGGAUAUCUGGAAACAUUUUCAAGAGAAGGCGGACAUGAGGAUCACCCAUGUCUCUCCUCAUCAACUAUAAAU | – | – | 8.24 nM | 60.6 nM
AAACGACGUCAGAAGGCCGAUGGAUUUGACCACGGAGGAUAUGACAUGAGGAUCACCCAUGUGGUGCUUCUAACCCGCUGGGCC | – | – | 501 nM | 69.7 nM
AAACGCGUAGGAUAUACAUGAGGAUCACCCAUGUAUUGGGCUGUUGAUCUUCCUAAGGGUAGAAGGACGGGCAC | – | – | 68.1 nM | 119 nM
AAACUAGUAGAGGAUAUUCCAGGCAGUGUUUGAGAAGAAGGCUACACAUGAGGAUCACCCAUGUGGCCUGGUGG | – | – | 13.6 nM | 17.1 nM
AAACUGCCACAUGAGGAUCACCCAUGUAAAUAAAGUAUUUGGAGAAGGGCGAUAGCAAAGCUAUCGCAGGAUAUCCUCAGGCAG | 801 nM | 87.9 nM | – | –
AAAGAACAUGAGGAUCACCCAUGUGAGGAUAUACGAGCGUGAGAAAGAUAAAACGAGCGUAGAAGGCACAAGAA | – | – | 76.9 nM | 81.5 nM
AAAGGACAUGAGGAUCACCCAUGUCAGGAUAUCGCUUUAGGACAUACCCAUUAACCUGCGAGAAGGGACGGUGA | – | – | 32.8 nM | 44.6 nM
AAAGUACAUGAGGAUCACCCAUGUCCCAAUGAAUAAGGAUAUACGAAAAUAAAAUAAAAUGUAGAAGGUAUAAUAG | 31.6 nM | 27.2 nM | – | –
AAAGUUGGUAGGCCCUCGGAACAUGAGGAUCACCCAUGUAAGGAGGAUAUGCCCGGUACCCGCUGGCAGAAGGCCUUAUAAGAA | – | – | 28.2 nM | 239 nM
AAAUAAAAUAUAGGAUAUGGAAACAUGAGGAUCACCCAUGUAUGAUAAGAUAAAUAAUGAUAUAGCCAGAAGGAUACAAUAUAA | 31 nM | 38.3 nM | – | –
AAAUAAACUACGAAGAUAUCCUCACAUGAGGAUCACCCAUGUCAGGAUAUUUGUCCUAAAAGGACAGAGAAGGGACGUCGUAGA | – | – | 5.09 nM | 7.54 nM
AAAUAAAGGACUAAGGAUAUAUCGCAUGACACAUGAGGAUCACCCAUGUGGUAACACAGAGGGUGAUAGAAGGUAGUCCACAAACA | 404 nM | 75.8 nM | – | –
AAAUACCGGUGAGGAUAUUUUUAAUAGAGCUUUAUGAUAUACAUGAGGAUCACCCAUGUUACGUUAAAGAAGGCAUCGGAUAAA | – | – | 18.4 nM | 16.6 nM
AAAUACGUUUCGUAGCAGUGUCAUCGAGAAGGCCCUGACAUGAGGAUCACCCAUGUUGUUACAUGGGAGGAUAUCGAUGAUAAA | 16.2 nM | 5.52 nM | – | –
AAAUAGGCAGGAUAUACAUGAAAAUUAAAAAAAAAAAAAAAACAUGAGGAUCACCCAUGUAGAAGGGUCAAAAA | – | – | 97.5 nM | 92.9 nM

Sequence | apparent Kd [1] | apparent Kd [2] | apparent Kd [3] | apparent Kd [4]
AAAUCACAUGAGGAUCACCCAUGUGAGGAUAUGAUACUAUGUACUUCGGUACAUAGUAUCAGAAGGCAUAUGGA | – | – | 23 nM | 35.9 nM
AAAUCGGCAGGAUAUACAUGAAAAUUAAAAAAAAAAAAAAAACAUGAGGAUCACCCAUGUAGAAGGGUCAAAAA | – | – | 88.9 nM | 89.2 nM
AAAUGAUGUCAGGAUAUUGACGUUAAAAGAACGCAAGAAGGGACAACAUGAGGAUCACCCAUGUGGUCCUAUAA | – | – | 14.9 nM | 34 nM
AAAUGCCUGUCGAUGCUCGACAUGAGGAUCACCCAUGUACAGCAGGAUAUGCAGAACAACCUCGUGCAGAAGGGCUGUACCAAU | – | – | 54.3 nM | 157 nM
AAAUGCUUGUCGAUGCUCGACAUGAGGAUCACCCAUGUAUAGCAGGAUAUGCAGAACUGACUCGUGCAGAAGGGCUAUACCUAA | – | – | 23.2 nM | 69.6 nM
AAAUUAAGAAGAGGAUAUUGACAUGAGGAUCACCCAUGUAUUUGGGAAUGUUUACUGAAUUCUUACGAGAAGGUUUACGAACUU | – | – | 191 nM | 132 nM
AAAUUAAGAAGAGGAUAUUGACAUGAGGAUCACCCAUGUAUUUGGGAGUGUUUACUGAAUUCUUACGAGAAGGCUUACGAAAUU | – | – | 221 nM | 212 nM
AAAUUAAGUGUGAGGAUAUGCUGGUCCUUAGAUCAGCAGAAGGCACAUGAGGAUCACCCAUGUAAUAUAUUUAA | – | – | 38.9 nM | 193 nM
AAAUUUAACGAAGGAUAUACAAACAUGAGGAUCACCCAUGUGUGUUUCGUGUUACUGAAAUUCGGGUAGAAGGUCGUAUACAUA | – | – | 23.4 nM | 18.1 nM
AAAUUUAACGAAGGAUAUGCUGACAUGAGGAUCACCCAUGUGUGCCUUGUGUUACUGAUUAGGAAGCAGAAGGUCGUAUACAUA | – | – | 831 nM | 414 nM
AAAUUUAACGAAGGAUAUGGUGACAUGAGGAUCACCCAUGUUAAUUUUGUGAUCUUGUUUAAGUUCCAGAAGGUCGUAUACAUA | – | – | 210 nM | 600 nM
AACAAACGCCUAGGAUAUCAUACUCGAGCGGUCUGAGAAGGAGGCAAGCUUGGGUCCUCAGCACAUGAGGAUCACCCAUGUAAG | – | – | 303 nM | 57.2 nM
AACAAUUAGUAAGGAUAUACUAGCGAUUAGCUUGUAGAAGGUACAGUCUUAUGUAUAACAAAUUAACAUGAGGAUCACCCAUGU | 10.4 nM | 7.88 nM | – | –
AACACAACAUGAAACAUGAGGAUCACCCAUGUUGUUUGUAAUCAGGAUAUGAUCUCAAGAAUGAAUUAGAAGGGAUAGGGAGGG | 35.8 nM | 47.1 nM | – | –
AACAGCUCGUCAGGAUAUAUUUUCAUUAUAUGUAUUUAUGUACAUGAGGAUCACCCAUGUUGUUUGUAGAAGGGACGAGCUGAA | – | – | 13.6 nM | 11.4 nM
AACAGUAGAGGAUAUACAUGAGGAUCACCCAUGUGAUAUUUACGUGGCGUACCACGAAGUAGAAGGCUACUGGA | – | – | 30.7 nM | 265 nM
AACAGUCUGGAGGAUAUGCUGGAUGAAUAUCUGGCAGAAGGCUGGACAUGAGGAUCACCCAUGUAAAUACUACC | – | – | 27.1 nM | 54.5 nM
AACAUGUCAGGAUAUGUGACAUGGCUCUUCGGAGCAAGAUCACAGAAGGGACAUGAGGAUCACCCAUGUCGAUC | – | – | 38.7 nM | 156 nM

From the EternaBench riboswitch data
